Laboratory results taken from ChEMBL document CHEMBL1130218, “Potent anandamide analogs: the effect of changing the length and branching of the end pentyl chain” (J Med Chem, 1997).
The source made the active and inactive calls. No cut-off for these calls is given here.

Columns and labels:
Mus musculus [1] = organism: Mus musculus; assay: Hypothermia as measured from changes in rectal (RT) in mice; Inactive; type: functional, organism-based
Outline: (§1)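 Separate group of mice; rectal temperature by thermistor probe inserted 25 mm before and 4 min after iv tail-vein injection (ethanol:emulphor:saline 1:1:18, 0.1 mL/10 g).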

Mus musculus [2] = organism: Mus musculus; assay: Inhibition of spontaneous activity (SA) in mice; type: functional
Outline: (§2)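 Measured in the same mice as tail-flick; iv tail-vein dosing in ethanol:emulphor:saline 1:1:18, 0.1 mL/10 g. Immediately after tail-flick (about 4 min post-injection) mice placed in individual photocell cages; beam interruptions over 16 beams counted for 10 min.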

Mus musculus [3] = organism: Mus musculus; assay: Ring immobility (RI) in mice; type: functional
Outline: (§3)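 Same mice as temperature test; immediately after temperature reading, mice placed on 5.5 cm ring 16 cm high and motionless time over 5 min recorded; % immobility = time/300 s × 100. iv tail-vein dosing in ethanol:emulphor:saline 1:1:18.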

Mus musculus [4] = organism: Mus musculus; assay: Antinociception as measured from the tail - flick response (TF), in mice; type: functional
Cannabinoid receptor 1 [5] = target: T1, Cannabinoid receptor 1 (Mus musculus, UniProt P47746); assay: Binding affinity for Cannabinoid receptor 1 in presence of phenylmethylsulfonyl fluoride (PMSF)
T1 sequence (P47746 whole entry): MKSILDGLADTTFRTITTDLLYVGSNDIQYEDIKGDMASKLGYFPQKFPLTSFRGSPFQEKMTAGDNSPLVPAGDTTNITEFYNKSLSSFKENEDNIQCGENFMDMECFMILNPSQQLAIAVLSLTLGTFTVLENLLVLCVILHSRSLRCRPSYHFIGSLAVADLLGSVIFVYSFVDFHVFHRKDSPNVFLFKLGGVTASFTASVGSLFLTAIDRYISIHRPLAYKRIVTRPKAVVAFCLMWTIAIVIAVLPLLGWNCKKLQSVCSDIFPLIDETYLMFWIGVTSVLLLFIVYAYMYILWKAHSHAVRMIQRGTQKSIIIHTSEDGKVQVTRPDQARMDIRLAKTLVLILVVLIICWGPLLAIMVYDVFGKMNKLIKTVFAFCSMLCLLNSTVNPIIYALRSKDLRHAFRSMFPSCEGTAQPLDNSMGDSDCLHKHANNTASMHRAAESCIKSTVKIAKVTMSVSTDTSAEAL
Outline: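 Radioligand binding to P2 membranes (150 µg protein) in 50 mM Tris-HCl, 1 mM EDTA, 3 mM MgCl2, 5 mg/mL BSA, with amidase inhibitor PMSF 50 µM; final ethanol ≤0.4%. 1 h at 30 °C; nonspecific binding with 1 µM CP-55,940; terminated with ice-cold buffer and rapid filtration through PEI-treated filters.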

Cannabinoid receptor 1 [6] = target: T1, Cannabinoid receptor 1; assay: Binding affinity for Cannabinoid receptor 1 in absence of phenylmethylsulfonyl fluoride (PMSF)
Outline: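 Radioligand binding to P2 membranes (150 µg protein) in 50 mM Tris-HCl, 1 mM EDTA, 3 mM MgCl2, 5 mg/mL BSA; ethanolic stocks diluted, final ethanol ≤0.4%; no PMSF. 1 h at 30 °C; nonspecific binding with 1 µM CP-55,940; stopped with ice-cold buffer and rapid filtration through PEI-treated filters.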

Mus musculus [7] = organism: Mus musculus; assay: Hypothermia as measured from changes in rectal (RT) in mice; type: functional; outline: as §1
Mus musculus [8] = organism: Mus musculus; assay: Ring immobility (RI) in mice; Inactive; type: functional, organism-based; outline: as §3
Mus musculus [9] = organism: Mus musculus; assay: Antinociception as measured from the tail - flick response (TF), in mice; Inactive; type: functional, organism-based
Mus musculus [10] = organism: Mus musculus; assay: Inhibition of spontaneous activity (SA) in mice; Inactive; type: functional, organism-based; outline: as §2

Q: What does the source list for CCCCCCCC(C)(C)/C=C\C/C=C\C/C=C\C/C=C\CCC(C)C(=O)NCCF (centres undefined)?
A: ED50 (Mus musculus [1]): inactive; ED50 (Mus musculus [2]): 20.3 mg/kg; ED50 (Mus musculus [3]): 33.3 mg/kg; ED50 (Mus musculus [4]): 12.8 mg/kg; Ki (Cannabinoid receptor 1 [5]): 14 nM

Q: With CCCCCC(C)(C)C/C=C\C/C=C\C/C=C\C/C=C\CCCC(=O)NCCO as the compound, how does the Ki (Cannabinoid receptor 1 [6]) read?
A: 39 nM

Q: And the ED50 (Mus musculus [7])?
A: 9.38 mg/kg

Q: And the ED50 (Mus musculus [2])?
A: 3.36 mg/kg

Q: And the ED50 (Mus musculus [3])?
A: 5.05 mg/kg

Q: What about the ED50 (Mus musculus [4]) of the same compound?
A: 57.3 mg/kg

Q: And the Ki (Cannabinoid receptor 1 [5])?
A: 19 nM

Q: How did the ED50 (Mus musculus [7]) turn out when CCCCCC(C)(C)C/C=C\C/C=C\C/C=C\C/C=C\CCC(C)C(=O)NCCF (centres undefined) was run?
A: 76.2 mg/kg

Q: And the ED50 (Mus musculus [2])?
A: 3.14 mg/kg

Q: What about the ED50 (Mus musculus [3]) of the same compound?
A: 11.4 mg/kg

Q: And the ED50 (Mus musculus [4])?
A: 4.12 mg/kg

Q: And the Ki (Cannabinoid receptor 1 [5])?
A: 7.7 nM

Q: What does the source list for CCCCCCC/C=C\C/C=C\C/C=C\C/C=C\CCCC(=O)NCCO?
A: Ki (Cannabinoid receptor 1 [6]): 1780 nM; ED50 (Mus musculus [1]): inactive; ED50 (Mus musculus [2]): 20.4 mg/kg; ED50 (Mus musculus [8]): inactive; ED50 (Mus musculus [9]): inactive; Ki (Cannabinoid receptor 1 [5]): 55 nM

Q: For CCCCCCCC/C=C\C/C=C\C/C=C\C/C=C\CCCC(=O)NCCO, which Ki (Cannabinoid receptor 1 [6]) is on record?
A: 156 nM

Q: And the ED50 (Mus musculus [10])?
A: inactive

Q: And the ED50 (Mus musculus [9])?
A: inactive

Q: What about the Ki (Cannabinoid receptor 1 [5]) of the same compound?
A: 18 nM

Q: Which results are given for CCCCC/C=C\C/C=C\C/C=C\C/C=C\CCC(C)C(=O)NCCF (centres undefined)?
A: Ki (Cannabinoid receptor 1 [6]): 15 nM; ED50 (Mus musculus [7]): 2.73 mg/kg; ED50 (Mus musculus [2]): 4.78 mg/kg; ED50 (Mus musculus [3]): 1.6 mg/kg; ED50 (Mus musculus [4]): 6.99 mg/kg; Ki (Cannabinoid receptor 1 [5]): 5.7 nM

Q: Which results are given for CCCCCCCC/C=C\C/C=C\C/C=C\C/C=C\CCC(C)C(=O)NCCF (centres undefined)?
A: ED50 (Mus musculus [1]): inactive; ED50 (Mus musculus [2]): 3.52 mg/kg; ED50 (Mus musculus [3]): 6.37 mg/kg; ED50 (Mus musculus [4]): 15.3 mg/kg; Ki (Cannabinoid receptor 1 [5]): 8.2 nM

Q: Which results are given for CCCCC(C)(C)C/C=C\C/C=C\C/C=C\C/C=C\CCCC(=O)NCCO?
A: Ki (Cannabinoid receptor 1 [6]): 382 nM; ED50 (Mus musculus [1]): inactive; ED50 (Mus musculus [2]): 44.1 mg/kg; ED50 (Mus musculus [8]): inactive; ED50 (Mus musculus [9]): inactive; Ki (Cannabinoid receptor 1 [5]): 48 nM

Q: For CCCCCC(C)C/C=C\C/C=C\C/C=C\C/C=C\CCC(C)C(=O)NCCF (centres undefined), which ED50 (Mus musculus [7]) is on record?
A: 0.24 mg/kg

Q: What about the ED50 (Mus musculus [2]) of the same compound?
A: 2.09 mg/kg

Q: What about the ED50 (Mus musculus [3]) of the same compound?
A: 2.67 mg/kg

Q: And the ED50 (Mus musculus [4])?
A: 4.08 mg/kg

Q: What about the Ki (Cannabinoid receptor 1 [5]) of the same compound?
A: 3.3 nM

Q: Which results are given for CCCCCC(C)C/C=C\C/C=C\C/C=C\C/C=C\CCCC(=O)NCCO (centres undefined)?
A: Ki (Cannabinoid receptor 1 [6]): 51 nM; ED50 (Mus musculus [7]): 12.2 mg/kg; ED50 (Mus musculus [2]): 6.22 mg/kg; ED50 (Mus musculus [3]): 5.29 mg/kg; ED50 (Mus musculus [4]): 5.48 mg/kg; Ki (Cannabinoid receptor 1 [5]): 11 nM

Q: With CCCCCCC(C)/C=C\C/C=C\C/C=C\C/C=C\CCC(C)C(=O)NCCF (centres undefined) as the compound, how does the ED50 (Mus musculus [7]) read?
A: 0.08 mg/kg

Q: What about the ED50 (Mus musculus [2]) of the same compound?
A: 1.15 mg/kg

Q: What about the ED50 (Mus musculus [3]) of the same compound?
A: 2.22 mg/kg

Q: What about the ED50 (Mus musculus [4]) of the same compound?
A: 1.3 mg/kg

Q: And the Ki (Cannabinoid receptor 1 [5])?
A: 4.8 nM

Q: What does the source list for CCCCCCCCC/C=C\C/C=C\C/C=C\C/C=C\CCCC(=O)NCCO?
A: Ki (Cannabinoid receptor 1 [6]): 79 nM; ED50 (Mus musculus [1]): inactive; ED50 (Mus musculus [2]): 7.35 mg/kg; ED50 (Mus musculus [3]): 5.13 mg/kg; ED50 (Mus musculus [4]): 14.4 mg/kg; Ki (Cannabinoid receptor 1 [5]): 25 nM

Q: What does the source list for CCCCCc1cc(O)c2c(c1)OC(C)(C)C1CCC(C)=C[C@@H]21 (single isomer, unassigned) [DRONABINOL]?
A: ED50 (Mus musculus [7]): 1.4 mg/kg; ED50 (Mus musculus [2]): 1 mg/kg; ED50 (Mus musculus [3]): 1.5 mg/kg; ED50 (Mus musculus [4]): 1.4 mg/kg

Q: With CCCCC/C=C\C/C=C\C/C=C\C/C=C\CCCC(=O)NCCO [ANANDAMIDE] as the compound, how does the ED50 (Mus musculus [7]) read?
A: 26.5 mg/kg

Q: And the ED50 (Mus musculus [2])?
A: 17.9 mg/kg

Q: And the ED50 (Mus musculus [3])?
A: 19.1 mg/kg

Q: And the ED50 (Mus musculus [4])?
A: 6.2 mg/kg

Q: CCCCCCC(C)(C)/C=C\C/C=C\C/C=C\C/C=C\CCC(C)C(=O)NCCF (centres undefined) was tested. Which ED50 (Mus musculus [7]) did it give?
A: 3.6 mg/kg

Q: What about the ED50 (Mus musculus [2]) of the same compound?
A: 3.48 mg/kg

Q: And the ED50 (Mus musculus [3])?
A: 3.11 mg/kg

Q: What about the ED50 (Mus musculus [4]) of the same compound?
A: 0.86 mg/kg

Q: What about the Ki (Cannabinoid receptor 1 [5]) of the same compound?
A: 1 nM

Q: CCCCCC/C=C\C/C=C\C/C=C\C/C=C\CCCC(=O)NCCO was tested. Which Ki (Cannabinoid receptor 1 [6]) did it give?
A: 3060 nM

Q: And the ED50 (Mus musculus [1])?
A: inactive

Q: What about the ED50 (Mus musculus [10]) of the same compound?
A: inactive

Q: What about the ED50 (Mus musculus [8]) of the same compound?
A: inactive

Q: What about the ED50 (Mus musculus [9]) of the same compound?
A: inactive

Q: And the Ki (Cannabinoid receptor 1 [5])?
A: 24 nM

Q: Which results are given for CCCCCCC(C)(C)/C=C\C/C=C\C/C=C\C/C=C\CCCC(=O)NCCO?
A: ED50 (Mus musculus [7]): 7.49 mg/kg; ED50 (Mus musculus [2]): 2.17 mg/kg; ED50 (Mus musculus [3]): 1.17 mg/kg; ED50 (Mus musculus [4]): 2.16 mg/kg; Ki (Cannabinoid receptor 1 [5]): 7 nM
